# Measurements published in ChEMBL document CHEMBL1921791, “Arylsulfonamidopiperidone derivatives as a novel class of factor Xa inhibitors” (Bioorg Med Chem Lett, 2011).
# Legend:
# [1] = Permeability from apical to basolateral side of human Caco2 cells at 3 uM; format: ADME, cell-based; details: Caco-2, read-out: permeability
# In short: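 Caco-2 monolayers: apical-to-basolateral permeability was measured at pH 6.5 and reported in nm/s.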
# [2] = Half life in human liver microsomes at 0.5 uM at pH 7.4 in presence of NADPH; format: ADME, Microsome
# In short: (§1)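 Liver microsomal stability was measured with 0.5 µM compound and 1.0 mg/mL microsomal protein, in 1.0 mM NADPH, 100 mM NaPi and 5.0 mM MgCl₂, at pH 7.4 and 37 °C. Half-life was determined.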
# [3] = Half life in rat liver microsomes at 0.5 uM at pH 7.4 in presence of NADPH; format: ADME, Microsome; in short: as §1
# [4] = Half life in mouse liver microsomes at 0.5 uM at pH 7.4 in presence of NADPH; format: ADME, Microsome; in short: as §1
# [5] = Half life in dog liver microsomes at 0.5 uM at pH 7.4 in presence of NADPH; format: ADME, Canis lupus familiaris, Microsome; in short: as §1
# [6] = Half life in cynomolgus monkey liver microsomes at 0.5 uM at pH 7.4 in presence of NADPH; format: ADME, Macaca fascicularis, Microsome; in short: as §1
SMILES,Papp A→B at 3 µM [1],half-life at 0.5 µM [2],half-life at 0.5 µM [3],half-life at 0.5 µM [4],half-life at 0.5 µM [5],half-life at 0.5 µM [6]
O=C(CN1CCC[C@H](NS(=O)(=O)c2ccc3cc(Cl)ccc3c2)C1=O)N1C[C@@H]2C[C@H](C1)c1cccc(=O)n1C2,2.5 ×10⁻⁶ cm/s,< 2 min,< 2 min,< 2 min,< 2 min,< 2 min
NC(=O)C(=O)N1CC2CC(CN(C(=O)CN3CCC[C@H](NS(=O)(=O)c4ccc5cc(Cl)ccc5c4)C3=O)C2)C1,< 1.5 ×10⁻⁶ cm/s,,,,,
O=C(CN1CCC[C@H](NS(=O)(=O)c2ccc3cc(Cl)ccc3c2)C1=O)N1CC2CC(C1)CN(C(=O)C1CCNCC1)C2,< 1.5 ×10⁻⁶ cm/s,,,,,
Nc1[nH]ncc1C(=O)N1CC2CC(CN(C(=O)CN3CCC[C@H](NS(=O)(=O)c4ccc5cc(Cl)ccc5c4)C3=O)C2)C1,< 1.5 ×10⁻⁶ cm/s,,,,,
O=C(CN1CCC[C@H](NS(=O)(=O)c2ccc3cc(Cl)ccc3c2)C1=O)N1CC2CNCC(C2)C1,< 1.5 ×10⁻⁶ cm/s,,,,,
CS(=O)(=O)N1CC2CC(CN(C(=O)CN3CCC[C@H](NS(=O)(=O)c4ccc5cc(Cl)ccc5c4)C3=O)C2)C1,< 1.5 ×10⁻⁶ cm/s,,,,,
CC(=O)N1CC2CC(C1)CN(C(=O)CN1CCC[C@H](NS(=O)(=O)c3ccc4cc(Cl)ccc4c3)C1=O)C2,7.3 ×10⁻⁶ cm/s,< 2 min,< 2 min,< 2 min,< 2 min,< 2 min
NC(=O)N1CC2CC(C1)CN(C(=O)CN1CCC[C@H](NS(=O)(=O)c3ccc4cc(Cl)ccc4c3)C1=O)C2,< 1.5 ×10⁻⁶ cm/s,,,,,
